The source of these data is PubChem BioAssay.

Molecules are shown by their SMILES. A number with no mark means an inactive call. Inconclusive results are not listed. Calls of active or inactive are those of the source.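 How the source made its calls, unless noted: active means cell viability at or below a set limit in both duplicate runs, the limit being the all-compound median minus 4 SD (cut at about 23% in these data, passing the limit was not always enough); inconclusive means no clear call, values can overlap the other calls; inactive means the rest.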

By viability is commonly meant a read-out of living cells in per cent, often relative to untreated cells. As usually defined, the inhibition is the drop in the measured response relative to a control, in per cent.

Assay [1] is described as follows: S. cerevisiae growth inhibition in permissive medium (OD615), pilot counter-assay for S. cerevisiae lifespan shortening project, permissive growth control (AID 705;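 active means growth inhibition above 25% in both replicates, a cutoff set 3 SD above the mean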). To be noted: OD615, 24 h, at 10 µM, active compounds read high. The method in brief:
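Material: engineered DeaD yeast; compound dosing: one dose 10 µM, DMSO 0.25% final; measure: yeast growth inhibition indicated by reduced 24 h OD615; detection: OD615 turbidity read; incubation: cells pre-grown 4 h, then 24 h compound exposure, 30 °C humidified; medium: permissive synthetic complete medium with raffinose and galactose carbon sources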

A short description of assay [2]: S. cerevisiae growth inhibition in restrictive medium, OD615, pilot screen, restrictive growth control, yeast lifespan reduction project (AID 706;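 active means growth inhibition above a set limit, 3 SD over mean compound inhibition, in both replicates, cut at about 43% in these data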;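 further: modified DeaD lifespan yeast strain shifted to restrictive glucose medium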). To be noted: OD615, 48 h, at 10 µM, active compounds read high. The method in brief:
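material = engineered S. cerevisiae DeaD strain | medium = glucose-based CSMM-D restrictive medium | times = 4 h pre-incubation, 48 h exposure at 30 °C | technique = OD615 absorbance reading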

Assay [3] is described as follows: doxorubicin toxicity protection in MRP-1 cells – H69AR cells, CellTiter-Glo, duplicate, MRP-1 activator project, pilot screen (AID 807;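 active means viability increase at or above a cutoff of the median across tested compounds plus 3 SD, cut at about 8.5% in these data, passing the limit was not always enough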;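 further: compound pretreatment 18-22 h then 72 h combined with doxorubicin; 0% = doxorubicin alone and 100% = vehicle without doxorubicin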). To be noted: H69AR viability with doxorubicin, CellTiter-Glo luminescence; at 10 µM; active compounds read high. (In general: Cellular ATP, detected with luciferase, serves as a proxy for viable cell number.)
The nature of assay [4]: viability of HCT116 without oncogenic beta-catenin – human colon tumor cells, pilot screen (AID 823).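 Further: 0% = wells killed by 20 µM Hyamine and 100% = untreated DMSO cell wells.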 To be noted: HCT116 beta-catenin knockout viability, CellTiter-Glo, 60 h; at 10 µM; active compounds read low.
A short description of assay [5]: viability of PTEN-null HCT116 cells – cell-based, HCT116 clonal line, CellTiter-Glo, pilot screen (AID 824;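 active means viability at or below 27.92% in each of two runs, the all-compound median minus 4 SD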;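 further: 0% = 20 µM Hyamine control and 100% = vehicle cell control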). To be noted: HCT116 PTEN-deleted viability, 60 h, at 10 µM, active compounds read low.
Assay [6] is described as follows: RAM pathway blockade in budding yeast – dse1pr::URA3 reporter, 5-FOA selection, pilot screen (AID 869;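 active means inhibition over a set limit, the all-compound mean plus 3 SD, in both replicate runs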;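 further: 0% = DMSO wells with no growth and 100% = 10 µM 1-NA-PP1 with full growth; RAM network block rescues cells from 5-FOA so hits raise OD615 growth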). To be noted: S. cerevisiae dse1pr::URA3 5-FOA growth, OD615, 2 d; at 10 µM; active compounds read high; strain carries analog-sensitive mutant Cbk1 kinase.
The nature of assay [7]: RAM signaling pathway blockade in yeast – S. cerevisiae, Pdr1DBD-CYC8 efflux-inhibited sensitized strain, primary screen (AID 1298;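 active means RAM network inhibition above 8.4% in each of two replicates, 3 SD over the compound average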;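 further: 0% = DMSO untreated cells without growth and 100% = 10 µM 1-NA-PP1 full growth; higher means more yeast growth rescued from 5-FOA killing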). To be noted: S. cerevisiae cbk1-as DSE1-URA3 strain, 5-FOA growth OD615, 2 d; at 50 µM; active compounds read high.

Regarding `CCOC(=O)N1CCN(C(=O)c2cn(-c3ccc(C)c(C)c3)c(=O)c3ccccc23)CC1`, the growth inhibition was -10.6% in assay [1] and -0.85% in assay [2]. Besides, the viability increase in assay [3] was -2.69%. Further, the viability was 85.6% in assay [4] and 94.4% in assay [5]. Moreover, in assay [6], the inhibition was 0.51%. Also, the RAM network inhibition in assay [7] is -0.53%.

As for `CCC(=O)Nc1nnc(-c2ccc(OC)cc2)o1`, the growth inhibition in assay [1] is -8.21%; in assay [2], -11.8%. Besides, in assay [3], the viability increase is -1.1%. The results for the viability in assay [4] and in assay [5] were 103% and 98.4%, respectively. In addition, the inhibition in assay [6] is 1.01%. For the same compound, the RAM network inhibition in assay [7] is -0.04%.

Regarding `O=C(Cn1nnc(-c2ccccc2F)n1)Nc1cccc2ncccc12`, the growth inhibition is 1.42% in assay [1] and -14.2% in assay [2]. The viability increase in assay [3] is -2.32%. The figures for the viability in assay [4] and in assay [5] were 103% and 98%, respectively. For the same compound, in assay [6], the inhibition was 1.36%. Moreover, the RAM network inhibition in assay [7] was 2.23%.

As for `CC(=O)c1c(C)[nH]c(C(=O)N2c3ccccc3CC2C)c1C` (stereo unspecified), the growth inhibition in assay [1] was -1.11%; in assay [2], 3.09%. The viability increase in assay [3] is -0.41%. Further, the viability is 92.3% in assay [4] and 92.6% in assay [5]. For the same compound, in assay [6], the inhibition is 0.755%. The RAM network inhibition in assay [7] was 3.82%.

Regarding `COc1ccc(N2CCN(S(=O)(=O)c3cccc4cccnc34)CC2)cc1`, the growth inhibition in assay [1] is -3.57%; in assay [2], 8.34%. Also, the viability increase in assay [3] is -2.89%. For the same compound, the viability in assay [4] is 84.9%; in assay [5], 83.6%. Also, the inhibition in assay [6] is 0.47%. In addition, the RAM network inhibition in assay [7] is 3.66%.

For the compound `COCc1cc(CN2CCCC2)c(O)c2ncccc12`, the figures for the growth inhibition in assay [1] and in assay [2] were -11.1% and -11.6%, respectively. For the same compound, the viability increase in assay [3] is 0.15%. Moreover, the viability in assay [4] was 8.07% (active); in assay [5], 11.3% (active). Moreover, the inhibition in assay [6] is -0.255%. In addition, the RAM network inhibition in assay [7] is 5.55%.

Take `COc1ccc(N2C(=O)C3CCCN3C2c2ccccc2OC)cc1` (stereo unspecified): the figures for the growth inhibition in assay [1] and in assay [2] were 2.4% and -3.83%, respectively. Besides, the viability increase in assay [3] was -3.2%. Besides, the viability was 103% in assay [4] and 97.4% in assay [5]. The inhibition in assay [6] is 0.02%. The RAM network inhibition in assay [7] is 0.12%.

Regarding `Cc1ccc(-c2nc(CS(=O)CC(=O)NCCN3CCCC3)c(C)o2)cc1` (stereo unspecified), the growth inhibition in assay [1] was -8.03%; in assay [2], -5.56%. Also, the viability increase in assay [3] is -2.7%. Further, the viability is 86.4% in assay [4] and 99.3% in assay [5]. Moreover, the inhibition in assay [6] is 0.18%. In assay [7], the RAM network inhibition is 0.43%.

For the compound `CC(C)NC(=O)C1(O)c2ccccc2NC(=O)N1c1ccc(Cl)c(Cl)c1` (stereo unspecified), the growth inhibition in assay [1] is -5.92%; in assay [2], -12.9%. The viability increase in assay [3] was -2.69%. Further, the results for the viability in assay [4] and in assay [5] were 89.6% and 93.9%, respectively. In assay [6], the inhibition is 0.375%. The RAM network inhibition in assay [7] is 2.53%.

For the compound `COC(=O)C1CCCN1C(C(=O)NC1CCCCC1)c1ccc(Cl)cc1` (stereo unspecified), the growth inhibition was -15.1% in assay [1] and -2.47% in assay [2]. Besides, the viability increase in assay [3] is 1.72%. For the same compound, the viability in assay [4] is 82.7%; in assay [5], 74.9%. Moreover, in assay [6], the inhibition is 0.02%. Also, the RAM network inhibition in assay [7] was 2.27%.

Consider `CC(C)C12CN3CC(C(C)C)(CN(C1)C3c1ccccc1)C2O` (stereo unspecified), for which the growth inhibition in assay [1] was 6%; in assay [2] it was 2.74%. Also, the viability increase in assay [3] is -1.42%. Moreover, the viability in assay [4] is 96.2%; in assay [5], 93.6%. In addition, the inhibition in assay [6] is 1.8%. Further, in assay [7], the RAM network inhibition was 3.93%.

With `Cc1ccc(C(C)C)c(OCc2nc(-c3nonc3N)no2)c1`, the growth inhibition in assay [1] is -13%; in assay [2], -14.4%. For the same compound, in assay [3], the viability increase is 8.48% (active). The viability is 88.3% in assay [4] and 81.2% in assay [5]. For the same compound, the inhibition in assay [6] was 1.71%. In addition, in assay [7], the RAM network inhibition was 3.09%.

Turning to `Cc1nnc(SCC(=O)Nc2ccc3c(c2)OCO3)o1`, the growth inhibition was -0.465% in assay [1] and -12% in assay [2]. Also, the viability increase in assay [3] was -5.27%. Besides, the viability in assay [4] was 102%; in assay [5], 95.1%. Also, the inhibition in assay [6] is 1.41%. Further, in assay [7], the RAM network inhibition was 4.08%.

In the case of `CCC(Sc1nc(=O)cc(N)n1CCc1ccccc1)C(=O)Nc1cc(C)on1` (stereo unspecified), the growth inhibition in assay [1] is -3.68%; in assay [2] it was -7.75%. Further, the viability increase in assay [3] is -1.78%. Also, the figures for the viability in assay [4] and in assay [5] were 104% and 95.7%, respectively. Besides, in assay [6], the inhibition was 1.33%. Also, in assay [7], the RAM network inhibition was 6.71%.

In the case of `CCc1nn(CC(=O)NCCCN2CCCC2=O)c(=O)c2cc3sccc3n12`, the growth inhibition in assay [1] is -8.81%; in assay [2], -16.4%. For the same compound, the viability increase in assay [3] was -2.31%. The viability in assay [4] is 112%; in assay [5] it was 108%. Also, in assay [6], the inhibition is 1.91%. Moreover, in assay [7], the RAM network inhibition is 0.36%.

As for `Cn1c(=O)oc2cc(S(=O)(=O)NCc3ccccn3)ccc21`, the growth inhibition in assay [1] was -20.9%; in assay [2], -20.2%. Besides, the viability increase in assay [3] was 0.44%. Also, the values for the viability in assay [4] and in assay [5] were 96.5% and 101%, respectively. In assay [6], the inhibition is 3.3%. Besides, in assay [7], the RAM network inhibition was 4.32%.

Turning to `CC(C)N(C(=O)CN(C#N)c1nc(N(C)C)nc(N(C)C)n1)c1ccccc1`, the growth inhibition in assay [1] was -16.1%; in assay [2] it was -7.49%. In addition, in assay [3], the viability increase was -2.51%. Further, the viability in assay [4] is 100%; in assay [5], 106%. Moreover, in assay [6], the inhibition is 2.33%. In addition, the RAM network inhibition in assay [7] is 4.46%.

As to `Cc1nc2c3ccccc3n(CC(=O)c3ccc(F)cc3)c(=O)n2n1`, the figures for the growth inhibition in assay [1] and in assay [2] were -13.8% and -4.75%, respectively. Moreover, the viability increase in assay [3] is -2.79%. Further, the viability in assay [4] was 96.8%; in assay [5], 94.7%. Moreover, in assay [6], the inhibition was 3.38%. The RAM network inhibition in assay [7] was 3.78%.
